Measured values taken from ChEMBL document CHEMBL1124534, “Synthesis, mechanism of action, and biological evaluation of mitosenes” (1989).
Values after ≈ are worked out from the molar mass of the structure shown.

Key:
[1] = test system: Mus musculus; test: Mean relative body weight change of treated / mean relative body weight change of control when compound (6 mg/kg/day) administered to inhibit growth of human tumor xenograft GXF 97 was reported at day 21 in nude mice; type: functional
Outline: (§1)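 GXF 97 xenograft grown subcutaneously in nude mice for 24 days, then randomized; ip dosing began 1 day later, given on days 1-4, with 4-5 mice per group. Read-out is mean relative body weight change of treated divided by mean relative body weight change of controls, in %.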

[2] = test system: Mus musculus; test: Percent T/C ([…]) for antitumor activity against P388 Leukemia in CD2 mice at fractioned dose treatment of 2.5 mg/kg; type: functional
Outline: (§2)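 Mouse P388 leukemia model. Drugs were given intraperitoneally, either as a single injection or once daily for 9 consecutive days (fractioned schedule). Outcomes were median survival time in days, %T/C, and % body weight change.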

[3] = test system: Mus musculus; test: Mean relative body weight change of treated / mean relative body weight change of control when compound (6 mg/kg/day) administered to inhibit growth of human tumor xenograft GXF 97 was reported at day 14 in nude mice; type: functional; outline: as §1
[4] = test system: Mus musculus; test: Body wieght treated/body weight untreated controls of compound (12.5 mg/kg) was evaluated in vivo for antitumor activity against MAC 16 in female NMRI mice on day 4; type: functional
[5] = test system: Mus musculus; test: Percent T/C ([…]) for antitumor activity against P388 Leukemia in CD2 mice at fractioned dose treatment of 8 mg/Kg; type: functional; settings: in the assay text read “single dose” for “fractioned dose”; outline: as §2
[6] = test system: A204; test: In vitro antitumor activity against A204 rhabdomyosarcoma tumor cell line was determined; type: functional; settings: Homo sapiens, read-out: ID50 (the source's name)
Outline: (§3)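 Cell growth inhibition in vitro measured by the PIT method, with mitomycin C as positive reference.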

[7] = test system: WiDr; test: In vitro antitumor activity against WiDr colon carcinoma tumor cell line was determined; type: functional; settings: Homo sapiens, read-out: ID50 (the source's name); outline: as §3
[8] = test system: Mus musculus; test: Median survival time in days for antitumor activity against P388 Leukemia in CD2 mice at a single dose treatment of 6 mg/kg; type: functional
Outline: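 P388 leukemia-bearing mice were given one intraperitoneal injection. The read-out was median survival time in days, reported alongside %T/C and % body weight change.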

[9] = test system: Mus musculus; test: Median survival time in days for antitumor activity against P388 Leukemia in CD2 mice at fractioned dose treatment of 2.5 mg/kg; type: functional
Outline: (§4)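 P388 leukemia-bearing mice were dosed intraperitoneally once daily for 9 consecutive days (fractioned schedule). The read-out was median survival time in days, reported alongside %T/C and % body weight change.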

[10] = test system: Mus musculus; test: Ability of intraperitoneally administered compound (6 mg/kg/day) to inhibit growth of human tumor xenograft GXF 97 was assessed on day 14 in nude mice; type: functional
Outline: (§5)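 GXF 97 human gastric xenograft grown subcutaneously in nude mice for 24 days, then randomized; dosing began 1 day later as ip injections on days 1-4. Groups had 4-5 mice. Tumor length and width were measured. %T/C = median relative tumor size of treated / median relative tumor size of controls.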

[11] = test system: Mus musculus; test: Median survival time in days for antitumor activity against P388 Leukemia in CD2 mice at single dose treatment of 8 mg/Kg
[12] = test system: L1210; test: In vitro antitumor activity against L1210 lymphocytic leukemia tumor cell line was determined; type: functional; settings: Mus musculus, read-out: ID50 (the source's name)
Outline: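 Inhibition of L1210 leukemia colony formation in vitro, with mitomycin C as positive reference.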

[13] = test system: Mus musculus; test: Mean relative body weight change of treated / mean relative body weight change of control when compound (6 mg/kg/day) administered to inhibit growth of human tumor xenograft GXF 97 was reported at day 28 in nude mice; type: functional; outline: as §1
[14] = test system: Mus musculus; test: Percentage change in body weight [(day 6 - day 1)/ day 1] for antitumor activity against P388 Leukemia in CD2 mice at fractioned dose treatment of 2.5 mg/kg; type: functional; outline: as §2
[15] = test system: Mus musculus; test: Percentage change in body weight [(day 6 - day 1)/ day 1] for antitumor activity against P388 Leukemia in CD2 mice at fractioned dose treatment of 1.5 mg/Kg; type: functional; outline: as §2
[16] = test system: Mus musculus; test: Percent T/C ([…]) for antitumor activity against P388 Leukemia in CD2 mice at a single dose treatment of 6 mg/kg; type: functional
Outline: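 P388 leukemia mice given a single intraperitoneal injection. Median survival time (days) and body weight change were recorded. %T/C was derived from the survival of treated versus control mice.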

[17] = test system: Mus musculus; test: Ability of intraperitoneally administered compound (6 mg/kg/day) to inhibit growth of human tumor xenograft GXF 97 was assessed on day 21 in nude mice; type: functional; outline: as §5
[18] = test system: Mus musculus; test: Compound (12.5 mg/Kg) was evaluated in vivo for antitumor activity against MAC 16 in female NMRI mice on day 12 and ratio of tumor weight of treated to that of control was determined; type: functional
[19] = test system: Mus musculus; test: Compound ((12.5 mg/Kg) was evaluated in vivo for antitumor activity against MAC 16 in female NMRI mice on day 4 and ratio of tumor weight of treated to that of control was determined; type: functional
[20] = test system: Mus musculus; test: Percentage change in body weight [(day 6 - day 1)/ day 1] for antitumor activity against P388 Leukemia in CD2 mice at fractioned dose treatment of 8 mg/Kg; type: functional; settings: in the assay text read “single dose treatment” for “fractioned dose treatment”; outline: as §2
[21] = test system: Mus musculus; test: Relative tumor size on day 28 was reported when compound (6 mg/kg/day) administered to inhibit growth of human tumor xenograft GXF 97 in nude mice; type: functional
Outline: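 GXF 97 human gastric xenograft grown subcutaneously in nude mice for 24 days, then mice randomized; treatment began 1 day later. Fractioned ip injections on days 1-4, or single iv injection on day 1; 4-5 mice per group. Tumor size from length and width; relative tumor size (% of controls) read at day 28.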

[22] = test system: Mus musculus; test: Percent change in body weight [(day 6 - day 1)/ day 1] when P388 Leukemic CD2 mice were treated with a compound (6 mg/kg); type: functional
[23] = test system: Mus musculus; test: Median survival time in days for antitumor activity against P388 Leukemia in CD2 mice at fractioned dose treatment of 1.5 mg/Kg; type: functional; outline: as §4
[24] = test system: Mus musculus; test: Ability of intraperitoneally administered compound (6 mg/kg/day) to inhibit growth of human tumor xenograft GXF 97 was assessed on day 28 in nude mice; type: functional; outline: as §5
[25] = test system: Mus musculus; test: Percent inhibition of compound (10 mg/Kg) was evaluated in vivo for antitumor activity against MAC 13 in female NMRI mice on day 2; type: functional
Outline: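 MAC 13 in female NMRI mice. Drugs were given in arachis oil BP by ip route on day 2 or day 29. % inhibition was derived from treated/untreated control tumor weight (volume); a negative value indicates stimulation.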

[26] = test system: Mus musculus; test: Body wieght treated/body weight untreated controls of compound (12.5 mg/kg) was evaluated in vivo for antitumor activity against MAC 16 in female NMRI mice on day 12; type: functional
[27] = test system: Mus musculus; test: Percent T/C ([…]) for antitumor activity against P388 Leukemia in CD2 mice at fractioned dose treatment of 1.5 mg/Kg; type: functional; outline: as §2
[28] = test system: Mus musculus; test: Compound (10 mg/Kg) was evaluated in vivo for antitumor activity against MAC 13 in female NMRI mice on day 2 and ratio of tumor weight of treated to that of control was determined

## COC1=C(C)C(=O)c2c(c(COC(C)=O)c3n2CCC3OC(C)=O)C1=O (stereo not drawn)
[1]
  BWC: 73.5%
[2]
  T/C: 150%
[3]
  BWC: 71%
[4]
  BW: 105%
[5]
  T/C: 82%
[6]
  IC50: 0.001 µg/mL (≈ 0.00277 µM)
[7]
  IC50: 0.01 µg/mL (≈ 0.0277 µM)
[8]
  MST: 13 days
[9]
  MST: 16.5 days
[10]
  T/C: 16.8%
[11]
  MST: 9 days
[12]
  IC50: 0.14 µg/mL (≈ 0.387 µM)
[13]
  BWC: 74.1%
[14]
  BWC: 2%
[15]
  BWC: 8.3%
[16]
  T/C: 118%
[17]
  T/C: 5.9%
[18]
  T/C: 120%
[19]
  T/C: 102%
[20]
  BWC: -7.1%
[21]
  Relative TS: 26.2%
[22]
  BWC: -4.7%
[23]
  MST: 15.5 days
[24]
  T/C: 3.9%
[25]
  I: 27%
[26]
  BW: 78%
[27]
  T/C: 141%
[28]
  T/C: 73%
